PRMT1 FP inh: PRMT1 methyltransferase inhibitors, primary screen, biochemical, fluorescence polarization; Protein arginine N-methyltransferase 1 (Homo sapiens), Q99873; inhibition, % at 2.79 µM; 1.3% of 370,000 active; AID 652257, 2013; recombinant PRMT1, activity-based probe fluorescence polarization;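 active means inhibition above about 21% made by adding two undisclosed values, limit read from the data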
Target sequence (Q99873 whole entry, looked up): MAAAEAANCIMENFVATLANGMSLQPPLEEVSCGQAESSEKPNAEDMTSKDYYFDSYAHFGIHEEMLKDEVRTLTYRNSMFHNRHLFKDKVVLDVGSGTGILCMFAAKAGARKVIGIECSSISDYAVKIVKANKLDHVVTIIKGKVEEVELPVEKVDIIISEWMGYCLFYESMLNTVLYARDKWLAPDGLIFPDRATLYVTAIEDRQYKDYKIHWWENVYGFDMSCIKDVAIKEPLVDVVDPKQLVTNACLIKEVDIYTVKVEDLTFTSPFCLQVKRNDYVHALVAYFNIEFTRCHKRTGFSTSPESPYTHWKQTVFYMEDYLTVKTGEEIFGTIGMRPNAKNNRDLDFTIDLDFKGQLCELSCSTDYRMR
GSTO1 counter: inhibitors of recombinant GSTO1, primary screen, counter-screen for RBBP9 inhibitor project, biochemical, fluorescence polarization; Glutathione S-transferase omega-1 (Homo sapiens), P78417; activity-based probe fluorescence polarization; inhibition, % at 5.96 µM; 1.1% of 300,000 active;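 active means inhibition above the campaign mean inhibition plus 3 SD, cut at about 35% in these data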
TDP2 inh: human TDP2 enzyme inhibitors, primary screen, biochemical, epi absorbance, recombinant enzyme | 0.34% of 370,000 active | T5PNP hydrolysis, p-nitrophenol absorbance 415 nm | inhibition, % at 12.8 µM;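 active means inhibition above the mean of all tested compounds plus 3 SD, set per campaign, cut at about 25% in these data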
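Evaluation: % inhibition relative to enzyme-containing and enzyme-free wells. Material: recombinant human TDP2. Benchmarks: enzyme-free and DMSO wells. Timing: enzyme reaction with compound for 2 h at 37 °C. Compound dosing: 12.8 µM only. Measured by: p-Nitrophenol epi absorbance. Reagent: T5PNP substrate at 5 mM, a TopII-DNA adduct mimic. Replication: single well per compound.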
PAD4 FP inh: human PAD4 inhibitors, primary screen, biochemical, fluorescence polarization, 1536-well format; Protein-arginine deiminase type-4 (Homo sapiens), Q9UM07; recombinant PAD4, RCA probe fluorescence polarization; inhibition, % at 6.36 µM; 0.41% of 330,000 active; AID 485272, 2010;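 active means percent inhibition above a cutoff equal to the mean of all tested compounds plus 3 SD, cut at about 15% in these data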
Apaf-1 inh: inhibitors of human Apaf-1 apoptosome, primary screen, biochemical, DEVD-Rh110 fluorescence, uHTS | AID 489030, 2010 | reconstituted apoptosome caspase-3 activity | inhibition, % at 20 µM | Apoptotic protease-activating factor 1 (Homo sapiens), O14727 | 0.71% of 330,000 active; active means inhibition of at least 40% at 20 µM
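System: reconstituted apoptosome with Apaf-1, cytochrome c, caspase-9, procaspase-3, dATP; Signal: Rh110 fluorescence intensity; Schedule: 30 min compound preincubation, 50 min activation, room temperature; Reagent: cytochrome c trigger plus (Z-DEVD)2-Rh110 caspase-3 substrate.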
Apaf-1 inh conf2: Apaf-1 inhibitors, single-dose retest, confirmation, biochemical, fluorescence, DEVD-Rh110, 20 µM; shares compounds with Apaf-1 inh; 25% of 1,800 active; reconstituted apoptosome, caspase-3 DEVD-Rh110 fluorescence; inhibition, % at 20 µM;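 active means mean inhibition of at least 40% at 20 µM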
Rh110 quench: Rh110 fluorescence interference by putative Apaf-1 inhibitors, confirmation, artefact control for Apaf-1 inhibitor project, biochemical, 20 µM | shares compounds with Apaf-1 inh | quenched caspase reaction | activation (fluorescence interference), % at 20 µM | 1,800 tested, under 10 active;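 active means signal rise of 40% or more at 20 µM, treated as a fluorescence artifact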
Fluor interf inh: fluorescence interference of Apaf-1 inhibitor hits, dose response, artefact control for Apaf-1 inhibitor project | shares compounds with Apaf-1 inh | fluorescence interference counterscreen, Apaf-1 assay format | IC50, µM | 460 tested, under 10 active; call rule not given here
Hits are given with their value; i = inactive; nt = not tested or not shown. Sampled rows, rich in hits. Any-hit rate of the full collection: about 2.6%.

SMILES	PRMT1 FP inh	GSTO1 counter	TDP2 inh	PAD4 FP inh	Apaf-1 inh	Apaf-1 inh conf2	Rh110 quench	others
FC(F)(F)c1ccc(CN2C[C@@H]3C(c4ccc(Cl)nc4)C4(c5cccnc5)CC3(C4)[C@H]2c2ccccc2)cc1 (some centres undefined)	i	i	i	i	42	i	i
O=C1C(=O)c2c(C(=O)c3ccccc3)coc2-c2ccccc21	i	i	i	i	55	i	i
NC(=O)N=Nc1c(O)[nH]c2c(Br)cc(Br)cc12	nt	i	nt	i	i	nt	nt
O=C1C=CC(=O)N1c1ccccn1	i	nt	i	nt	nt	nt	nt
CN(C)S(=O)(=O)c1cccc(NC(=O)COC(=O)/C=C/c2ccco2)c1	i	i	i	i	95	i	i
COC(=O)C1=C(C)N(Cc2cccc(C(F)(F)F)c2)C(=NCc2ccccc2C(F)(F)F)NC1c1cccc(F)c1 (centres undefined)	i	nt	i	nt	nt	nt	nt
O=C1CSC(=S)N1N=Cc1cccc(OCc2ccccc2)c1	i	nt	i	nt	nt	nt	nt
O=C(CCc1ccccc1)N[C@H]1[C@H](OCc2ccccc2)CCC[C@@]12C(=O)N(Cc1ccccc1)c1ccc(-c3cnccn3)cc12	i	nt	i	nt	nt	nt	nt
CCOc1ccc(NC(=O)CN(C)C(=O)c2ccc(COc3ccccc3)cc2)cc1OCC	i	nt	i	i	48	40	i	Fluor interf inh=i
OC[C@H]1CC[C@@H]2O[C@H](CCc3ccc(-c4ccc(F)cc4)cc3)[C@H](n3cc(C4CC4)nn3)C[C@@H]2O1	i	nt	i	nt	nt	nt	nt
O=C(N[C@H]1C[C@@H]2O[C@@H](CO)CC[C@@H]2O[C@@H]1CCc1ccc(-c2cccnc2)cc1)c1cccc(F)c1	i	nt	i	nt	nt	nt	nt
C=CCC[C@@H](Cc1ccc(F)cc1)C(=O)OC[C@@H]1CCCN1C(=O)[C@H](CC=C)CC(=O)N[C@H](CO)Cc1ccccc1	i	nt	i	i	43	i	i
CCC/C(=C1/c2ccccc2C(=O)N1c1ccccc1)c1cnc(OC)nc1	i	nt	i	i	41	i	i
Cc1ccn2c(NC3CCCCC3)c(-c3cccc(SC4CCCCC4)c3)nc2c1	i	nt	i	i	40.4	i	i
CCOC(=O)N1CCN(C(=O)C[C@H]2C[C@@]3(C(=O)OC)C(=C[C@H](COCc4ccccc4)O[C@@H]3C)N(Cc3cccc4ccccc34)C2=O)CC1	i	nt	i	nt	nt	nt	nt
N#Cc1cccc(NC(=O)OC2CCC23CCC(c2ccccc2)CC3)c1 (centres undefined)	i	nt	i	nt	nt	nt	nt
COc1ccccc1N1C(=O)N(C(C)=O)C2C1Nc1ccccc1N2C (centres undefined)	i	i	i	i	82.8	i	i
CC[C@@H](C)[C@@H]1CN([C@@H](C)CN2CCC[C@H]2CN2C(N)=NC[C@H]2CC(C)C)C(=N)N1CCc1ccc(Cl)c(Cl)c1	i	nt	i	i	52	i	i
N#CC1=C2SCN(c3ccccc3)CN2C(=O)CC1c1cccs1 (centres undefined)	i	i	i	i	i	nt	nt
C#CCOCCOCCOCCNc1nc(N2CCN(C(=O)[C@H]([C@@H](C)CC)n3cc([C@@H](N)Cc4ccc(O)cc4)nn3)CC2)nc(N2CCN(C(=O)[C@H](Cc3cc4ccccc4[nH]3)n3cc([C@@H](N)CC(C)C)nn3)CC2)n1	nt	i	nt	i	63	i	i
O=C(c1cccc(F)c1)N(Cc1ccccn1)CC1CCCO1 (centres undefined)	i	nt	i	nt	nt	nt	nt
COc1ccc(C2(c3ccc(OC)cc3)NC(=O)N(CC(=O)Nc3ccc(N4CCOCC4)cc3)C2=O)cc1	i	i	i	i	40.9	i	i
CC(C)(C)NC(=O)c1ccc2c(c1)CCO2	i	i	i	i	i	nt	nt
CO[C@H]([C@H](C)/C=C/N(C)C=O)[C@@H](C)C(O)CC[C@H](C)[C@H](O)[C@H](C)[C@H]1OC(=O)/C=C/C(C)=C/C[C@H](O)C[C@@H]2C=CC[C@@H](C[C@H](OC)[C@@]3(CO3)[C@@H](OC)C[C@@H](OC)[C@@H]1C)O2 (some centres undefined)	i	nt	i	nt	nt	nt	nt

Screens deposited in PubChem BioAssay by several laboratories.
